# ChEMBL document CHEMBL4354843, “Structure-Based Design of a Potent and Selective Covalent Inhibitor for SRC Kinase That Targets a P-Loop Cysteine” (J Med Chem, 2020)
# What was measured:
# [1] = Half life in B6 mouse at 5 mg/kg, ip; assay type: ADME, organism-based; settings: in vivo
# Procedure, shortened: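 PK in B6 mice. Single 5 mg/kg intraperitoneal dose in 5% DMSO/95% D5W. Half-life and AUC reported.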
# [2] = target: Atypical kinase COQ8B, mitochondrial (Homo sapiens) (UniProt Q96D53); assay: Binding affinity to wild-type human full length ADCK4 (M1 to S544 residues) expressed in bacterial expression system assessed as residual binding level at 1 uM by Kinomescan method relative to control
# Procedure, shortened: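 Active-site-directed KinomeScan competition binding panel covering 468 kinases, compound tested at 1 μM. Each readout is the kinase signal remaining with compound, expressed as a percentage of the DMSO control. […]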
# [3] = target: Calcium/calmodulin-dependent protein kinase type 1G (Homo sapiens) (UniProt Q96NX5); assay: Binding affinity to wild-type human partial length CAMK1G (M1 to A342 residues) expressed in bacterial expression system assessed as residual binding level at 1 uM by Kinomescan method relative to control
# [4] = target: Cyclin-dependent kinase 8 (Homo sapiens) (UniProt P49336); assay: Binding affinity to wild-type human partial length CDK8 (M1 to T360 residues) expressed in bacterial expression system assessed as residual binding level at 1 uM by Kinomescan method relative to control
# [5] = target: Serine/threonine-protein kinase Chk1 (Homo sapiens) (UniProt O14757); assay: Binding affinity to wild-type human partial length CHEK1 (M1 to G289 residues) expressed in bacterial expression system assessed as residual binding level at 1 uM by Kinomescan method relative to control
# [6] = target: Serine/threonine-protein kinase 17A (Homo sapiens) (UniProt Q9UEE5); assay: Binding affinity to wild-type human partial length DRAK1 (R32 to E363 residues) expressed in bacterial expression system assessed as residual binding level at 1 uM by Kinomescan method relative to control
# [7] = system: Epidermal growth factor receptor (Homo sapiens), P00533 [L858R]; assay: Binding affinity to human partial length EGFR L858R mutant (R669 to V1011 residues) expressed in bacterial expression system assessed as residual binding level at 1 uM by Kinomescan method relative to control
# Procedure, shortened: (§1)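 KinomeScan active site-directed competition binding panel (468 kinases), compound tested at 1 μM. Result expressed as remaining kinase signal versus DMSO control (percent of control).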
# [8] = system: Receptor-type tyrosine-protein kinase FLT3 (Homo sapiens), P36888 [N841I]; assay: Binding affinity to human partial length FLT3 N841I mutant (V592 to Y969 residues) expressed in bacterial expression system assessed as residual binding level at 1 uM by Kinomescan method relative to control; procedure, shortened: as §1
# [9] = system: eIF-2-alpha kinase GCN2 (Homo sapiens), Q9P2K8 [S808G]; assay: Binding affinity to wild-type human partial length GCN2 kinase domain 2 (R585 to T1018 residues) S808G mutant expressed in bacterial expression system assessed as residual binding level at 1 uM by Kinomescan method relative to control
# [10] = target: Homeodomain-interacting protein kinase 3 (Homo sapiens) (UniProt Q9H422); assay: Binding affinity to wild-type human partial length HIPK3 (M153 to N562 residues) expressed in mammalian expression system assessed as residual binding level at 1 uM by Kinomescan method relative to control
# Procedure, shortened: (§2)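 Active-site-directed competition binding panel of 468 kinases (KinomeScan), compound at 1 μM. The read-out is kinase remaining bound, given as a percentage of the DMSO control. […]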
# [11] = target: Homeodomain-interacting protein kinase 4 (Homo sapiens) (UniProt Q8NE63); assay: Binding affinity to wild-type human partial length HIPK4 (M1 to V384 residues) expressed in bacterial expression system assessed as residual binding level at 1 uM by Kinomescan method relative to control
# [12] = target: Mitogen-activated protein kinase kinase kinase 3 (Homo sapiens) (UniProt Q99759); assay: Binding affinity to wild-type human partial length MAP3K3 (E320 to Y626 residues) expressed in mammalian expression system assessed as residual binding level at 1 uM by Kinomescan method relative to control
# [13] = target: Myosin-IIIa (Homo sapiens) (UniProt Q8NEV4); assay: Binding affinity to wild-type human partial length MYO3A (M1 to K338 residues) expressed in bacterial expression system assessed as residual binding level at 1 uM by Kinomescan method relative to control
# [14] = target: Serine/threonine-protein kinase Nek3 (Homo sapiens) (UniProt P51956); assay: Binding affinity to wild-type human full length NEK3 (M1 to R506 residues) expressed in mammalian expression system assessed as residual binding level at 1 uM by Kinomescan method relative to control
# Procedure, shortened: (§3)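 KinomeScan, an active site-directed competition binding panel of 468 kinases. The test compound was at 1 μM. The readout is remaining kinase binding as a percentage of the DMSO control. Scores above 35% were treated as weak binding and not listed.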
# [15] = target: Serine/threonine-protein kinase PAK 2 (Homo sapiens) (UniProt Q13177); assay: Binding affinity to wild-type human partial length PAK2 (P151 to R525 residues) expressed in bacterial expression system assessed as residual binding level at 1 uM by Kinomescan method relative to control; procedure, shortened: as §2
# [16] = target: Cyclin-dependent kinase 14 (Homo sapiens) (UniProt O94921); assay: Binding affinity to wild-type human full length PFTK1 (M1 to H451 residues) expressed in bacterial expression system assessed as residual binding level at 1 uM by Kinomescan method relative to control
# Procedure, shortened: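 Active-site-directed competition binding panel (KinomeScan) covering 468 kinases. Test agent was screened at 1 μM. The read-out is the remaining kinase signal expressed relative to a DMSO control. Scores above 35%, taken as weak binding, were not reported.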
# [17] = target: SNF-related serine/threonine-protein kinase (Homo sapiens) (UniProt Q9NRH2); assay: Binding affinity to wild-type human partial length SNRK (M1 to E339 residues) expressed in mammalian expression system assessed as residual binding level at 1 uM by Kinomescan method relative to control
# [18] = target: Activated CDC42 kinase 1 (Homo sapiens) (UniProt Q07912); assay: Binding affinity to wild-type human partial length TNK2 (S159 to D474 residues) expressed in bacterial expression system assessed as residual binding level at 1 uM by Kinomescan method relative to control
# Procedure, shortened: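 Active site-directed competition binding panel (KinomeScan, 468 kinases). Test compound at 1 μM. Read-out is kinase binding remaining versus DMSO control, expressed as percent of control. Scores above 35% are treated as weak binding.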
# [19] = target: Testis-specific serine/threonine-protein kinase 3 (Homo sapiens) (UniProt Q96PN8); assay: Binding affinity to wild-type human full length TSSK3 (M1 to T268 residues) expressed in mammalian expression system assessed as residual binding level at 1 uM by Kinomescan method relative to control; procedure, shortened: as §3
# [20] = target: Serine/threonine-protein kinase 32B (Homo sapiens) (UniProt Q9NY57); assay: Binding affinity to wild-type human full length YANK2 (M1 to S414 residues) expressed in bacterial expression system assessed as residual binding level at 1 uM by Kinomescan method relative to control
# Serine/threonine-protein kinase 32B (Homo sapiens), sequence (Q9NY57 whole entry, the tested form may be a part): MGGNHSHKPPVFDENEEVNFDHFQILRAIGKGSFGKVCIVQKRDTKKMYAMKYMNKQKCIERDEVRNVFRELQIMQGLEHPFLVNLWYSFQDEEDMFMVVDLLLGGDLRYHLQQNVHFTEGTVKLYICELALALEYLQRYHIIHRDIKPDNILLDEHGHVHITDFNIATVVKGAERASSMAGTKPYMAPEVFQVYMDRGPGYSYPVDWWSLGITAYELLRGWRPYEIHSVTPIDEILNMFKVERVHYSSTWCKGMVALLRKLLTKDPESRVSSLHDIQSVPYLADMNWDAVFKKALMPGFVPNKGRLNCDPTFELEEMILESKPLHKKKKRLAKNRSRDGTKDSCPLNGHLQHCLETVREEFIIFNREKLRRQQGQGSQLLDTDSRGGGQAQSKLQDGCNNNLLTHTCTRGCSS
# Myosin-IIIa (Homo sapiens), sequence (Q8NEV4 whole entry, the tested form may be a part): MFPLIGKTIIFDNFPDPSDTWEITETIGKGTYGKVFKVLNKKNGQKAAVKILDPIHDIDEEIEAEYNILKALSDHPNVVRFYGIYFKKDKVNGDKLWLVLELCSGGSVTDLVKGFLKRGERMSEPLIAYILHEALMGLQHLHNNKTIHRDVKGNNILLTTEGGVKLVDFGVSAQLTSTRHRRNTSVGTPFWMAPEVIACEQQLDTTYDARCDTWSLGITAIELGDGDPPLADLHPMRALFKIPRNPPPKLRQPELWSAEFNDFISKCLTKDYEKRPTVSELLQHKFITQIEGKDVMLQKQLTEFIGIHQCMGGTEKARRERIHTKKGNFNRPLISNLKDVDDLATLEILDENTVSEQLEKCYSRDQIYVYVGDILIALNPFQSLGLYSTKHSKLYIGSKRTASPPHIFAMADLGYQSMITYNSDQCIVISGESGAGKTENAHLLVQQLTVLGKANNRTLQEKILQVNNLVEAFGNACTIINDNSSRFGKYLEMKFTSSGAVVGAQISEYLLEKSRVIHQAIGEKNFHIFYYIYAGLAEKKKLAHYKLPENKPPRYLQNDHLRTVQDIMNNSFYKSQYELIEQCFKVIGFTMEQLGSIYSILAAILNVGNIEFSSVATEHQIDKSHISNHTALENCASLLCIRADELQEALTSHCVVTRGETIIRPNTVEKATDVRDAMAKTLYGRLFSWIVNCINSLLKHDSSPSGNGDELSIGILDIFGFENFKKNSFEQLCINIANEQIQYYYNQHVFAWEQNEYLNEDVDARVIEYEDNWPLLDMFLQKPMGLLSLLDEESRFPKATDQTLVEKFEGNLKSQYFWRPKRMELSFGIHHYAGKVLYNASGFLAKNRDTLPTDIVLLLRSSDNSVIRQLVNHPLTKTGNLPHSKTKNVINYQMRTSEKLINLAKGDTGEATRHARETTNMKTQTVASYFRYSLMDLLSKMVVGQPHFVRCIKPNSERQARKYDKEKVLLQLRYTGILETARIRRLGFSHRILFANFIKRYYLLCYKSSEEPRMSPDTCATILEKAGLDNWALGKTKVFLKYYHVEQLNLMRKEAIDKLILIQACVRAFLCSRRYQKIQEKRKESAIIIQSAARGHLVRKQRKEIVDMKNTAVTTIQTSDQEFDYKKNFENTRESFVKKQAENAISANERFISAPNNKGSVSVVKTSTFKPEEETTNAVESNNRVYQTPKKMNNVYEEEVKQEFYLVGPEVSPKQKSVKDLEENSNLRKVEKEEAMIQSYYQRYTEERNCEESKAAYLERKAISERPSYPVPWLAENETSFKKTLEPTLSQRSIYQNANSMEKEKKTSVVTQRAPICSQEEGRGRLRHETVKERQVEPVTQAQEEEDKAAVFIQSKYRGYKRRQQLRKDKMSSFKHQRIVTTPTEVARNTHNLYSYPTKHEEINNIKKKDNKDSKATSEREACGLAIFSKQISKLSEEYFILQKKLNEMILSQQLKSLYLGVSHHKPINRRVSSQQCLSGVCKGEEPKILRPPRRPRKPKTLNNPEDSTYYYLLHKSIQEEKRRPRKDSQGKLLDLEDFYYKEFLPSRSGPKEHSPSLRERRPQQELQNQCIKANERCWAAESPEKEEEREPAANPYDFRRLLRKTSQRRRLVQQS
# SNF-related serine/threonine-protein kinase (Homo sapiens), sequence (Q9NRH2 whole entry, the tested form may be a part): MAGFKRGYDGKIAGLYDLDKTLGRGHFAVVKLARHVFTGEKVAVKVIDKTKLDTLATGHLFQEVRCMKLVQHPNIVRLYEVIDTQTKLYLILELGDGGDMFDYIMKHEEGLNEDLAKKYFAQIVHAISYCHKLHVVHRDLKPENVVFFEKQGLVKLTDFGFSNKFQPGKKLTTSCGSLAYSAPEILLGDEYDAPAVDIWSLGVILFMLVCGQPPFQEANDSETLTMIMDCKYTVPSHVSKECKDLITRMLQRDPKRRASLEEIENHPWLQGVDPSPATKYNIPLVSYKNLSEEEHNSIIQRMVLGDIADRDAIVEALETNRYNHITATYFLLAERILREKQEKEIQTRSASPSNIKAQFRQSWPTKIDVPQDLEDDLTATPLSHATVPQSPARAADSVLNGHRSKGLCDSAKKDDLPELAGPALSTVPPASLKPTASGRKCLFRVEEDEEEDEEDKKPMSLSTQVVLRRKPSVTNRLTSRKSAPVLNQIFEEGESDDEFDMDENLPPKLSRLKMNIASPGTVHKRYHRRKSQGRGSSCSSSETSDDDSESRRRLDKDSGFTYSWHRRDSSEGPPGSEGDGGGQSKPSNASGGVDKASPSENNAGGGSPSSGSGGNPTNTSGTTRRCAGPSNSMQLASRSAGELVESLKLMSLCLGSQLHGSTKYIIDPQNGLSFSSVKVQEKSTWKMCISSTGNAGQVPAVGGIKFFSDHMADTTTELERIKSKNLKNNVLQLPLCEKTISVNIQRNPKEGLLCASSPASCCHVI
# Homeodomain-interacting protein kinase 4 (Homo sapiens), sequence (Q8NE63 whole entry, the tested form may be a part): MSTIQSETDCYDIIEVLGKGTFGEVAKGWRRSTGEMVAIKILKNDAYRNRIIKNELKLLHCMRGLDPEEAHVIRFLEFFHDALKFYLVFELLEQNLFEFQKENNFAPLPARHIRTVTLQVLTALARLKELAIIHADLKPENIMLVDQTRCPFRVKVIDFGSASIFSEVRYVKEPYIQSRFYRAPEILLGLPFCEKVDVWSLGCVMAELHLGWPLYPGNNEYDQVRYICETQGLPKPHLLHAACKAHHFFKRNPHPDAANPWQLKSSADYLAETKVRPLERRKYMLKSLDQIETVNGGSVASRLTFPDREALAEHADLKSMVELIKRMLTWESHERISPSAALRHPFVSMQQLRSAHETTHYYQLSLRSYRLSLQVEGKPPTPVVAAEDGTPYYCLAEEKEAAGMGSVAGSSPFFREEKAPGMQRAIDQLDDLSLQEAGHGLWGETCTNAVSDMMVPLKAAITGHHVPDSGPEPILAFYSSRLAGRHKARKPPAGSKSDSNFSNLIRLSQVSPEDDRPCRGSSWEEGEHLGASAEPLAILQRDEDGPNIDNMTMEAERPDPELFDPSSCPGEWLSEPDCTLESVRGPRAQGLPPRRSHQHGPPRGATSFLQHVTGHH
# Atypical kinase COQ8B, mitochondrial (Homo sapiens), sequence (Q96D53 whole entry, the tested form may be a part): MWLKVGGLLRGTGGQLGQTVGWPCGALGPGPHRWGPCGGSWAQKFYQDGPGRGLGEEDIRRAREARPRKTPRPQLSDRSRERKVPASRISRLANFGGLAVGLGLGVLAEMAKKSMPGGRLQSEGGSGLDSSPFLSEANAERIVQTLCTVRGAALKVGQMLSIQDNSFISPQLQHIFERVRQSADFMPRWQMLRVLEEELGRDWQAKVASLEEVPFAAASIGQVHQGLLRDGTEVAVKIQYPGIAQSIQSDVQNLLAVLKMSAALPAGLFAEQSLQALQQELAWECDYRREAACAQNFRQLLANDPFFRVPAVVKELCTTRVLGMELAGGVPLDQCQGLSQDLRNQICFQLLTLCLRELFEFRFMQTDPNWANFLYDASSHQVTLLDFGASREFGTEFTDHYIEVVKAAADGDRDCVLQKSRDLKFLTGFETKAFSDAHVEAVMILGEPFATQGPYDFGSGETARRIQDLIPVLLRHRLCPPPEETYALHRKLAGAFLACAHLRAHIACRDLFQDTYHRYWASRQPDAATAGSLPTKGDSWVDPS
# Cyclin-dependent kinase 8 (Homo sapiens), sequence (P49336 whole entry, the tested form may be a part): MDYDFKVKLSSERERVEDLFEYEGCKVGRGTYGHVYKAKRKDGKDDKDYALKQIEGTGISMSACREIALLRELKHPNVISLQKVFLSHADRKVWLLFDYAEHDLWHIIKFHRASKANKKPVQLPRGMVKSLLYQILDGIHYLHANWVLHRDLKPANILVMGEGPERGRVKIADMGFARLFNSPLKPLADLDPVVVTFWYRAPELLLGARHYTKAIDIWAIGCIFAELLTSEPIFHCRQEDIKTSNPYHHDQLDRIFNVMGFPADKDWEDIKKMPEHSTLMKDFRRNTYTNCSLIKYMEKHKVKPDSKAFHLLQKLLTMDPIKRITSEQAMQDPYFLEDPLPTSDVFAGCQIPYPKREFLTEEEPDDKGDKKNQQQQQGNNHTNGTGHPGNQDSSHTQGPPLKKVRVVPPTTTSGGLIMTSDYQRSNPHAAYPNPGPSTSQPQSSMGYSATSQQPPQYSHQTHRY
# Serine/threonine-protein kinase Nek3 (Homo sapiens), sequence (P51956 whole entry, the tested form may be a part): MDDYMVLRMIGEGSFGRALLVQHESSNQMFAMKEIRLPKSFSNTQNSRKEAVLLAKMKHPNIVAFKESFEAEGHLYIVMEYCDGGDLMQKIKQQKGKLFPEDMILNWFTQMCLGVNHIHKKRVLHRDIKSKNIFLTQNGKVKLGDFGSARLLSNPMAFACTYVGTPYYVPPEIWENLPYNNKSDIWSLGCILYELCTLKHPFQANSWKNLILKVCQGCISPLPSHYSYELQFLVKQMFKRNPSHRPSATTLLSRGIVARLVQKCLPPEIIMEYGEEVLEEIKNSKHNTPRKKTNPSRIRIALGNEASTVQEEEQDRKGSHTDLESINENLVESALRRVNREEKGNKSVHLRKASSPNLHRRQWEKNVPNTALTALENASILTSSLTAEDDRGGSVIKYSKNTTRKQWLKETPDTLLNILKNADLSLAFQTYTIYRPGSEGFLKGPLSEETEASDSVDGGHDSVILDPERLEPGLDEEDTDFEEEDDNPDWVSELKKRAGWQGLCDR
structure (smiles),measurement,setting,value
C=CC(=O)Nc1ccccc1Nc1nc(Nc2ccc(N3CCN(C)CC3)cc2)ncc1C(=O)Nc1c(C)cccc1Cl,half-life,[1],77.4 min
same,Activity,[2],100%
same,Activity,[3],100%
same,Activity,[4],100%
same,Activity,[5],100%
same,Activity,[6],100%
same,Activity,[7],62%
same,Activity,[8],100%
same,Activity,[9],87%
same,Activity,[10],99%
same,Activity,[11],100%
same,Activity,[12],100%
same,Activity,[13],100%
same,Activity,[14],88%
same,Activity,[15],97%
same,Activity,[16],100%
same,Activity,[17],100%
same,Activity,[18],81%
same,Activity,[19],90%
same,Activity,[20],100%
